Results pooled from the literature.
Target: Serine/threonine-protein kinase STK11 (STK11, Homo sapiens, UniProt Q15831)
Residues used in one study (Q15831 1-433): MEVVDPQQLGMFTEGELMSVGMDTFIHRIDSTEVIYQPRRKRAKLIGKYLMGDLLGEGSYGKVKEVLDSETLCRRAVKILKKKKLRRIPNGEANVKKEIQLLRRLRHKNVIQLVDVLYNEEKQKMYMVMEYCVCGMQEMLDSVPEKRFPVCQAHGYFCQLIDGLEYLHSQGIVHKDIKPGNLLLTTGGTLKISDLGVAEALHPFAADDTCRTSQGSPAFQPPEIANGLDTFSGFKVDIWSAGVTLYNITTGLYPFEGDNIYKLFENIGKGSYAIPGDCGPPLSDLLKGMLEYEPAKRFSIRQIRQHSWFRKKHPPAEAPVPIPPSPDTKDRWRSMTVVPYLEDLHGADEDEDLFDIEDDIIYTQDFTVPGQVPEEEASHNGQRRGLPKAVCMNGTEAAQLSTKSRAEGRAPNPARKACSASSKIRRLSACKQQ

| SMILES | assay | conditions | endpoint | result |
| --- | --- | --- | --- | --- |
| Cn1nc(C(F)(F)F)cc1-c1cnc(N2CCc3cc(S(=O)(=O)Nc4c(F)cc(Cl)cc4F)cc(N4CCCC4=O)c32)nc1 | cell-free assay, competition with immobilised ligand | 1 µM | remaining binding | 100% |
| CC(C)c1ccc(NC(=O)c2cccs2)c(-c2nc3ccccc3[nH]c2=O)c1 | enzyme activity, inhibitor | 1 µM | activity vs control | 76% |
| CCN(CC)CCNC(=O)c1c(C)[nH]c(/C=C2\C(=O)Nc3ccc(F)cc32)c1C | enzyme activity, inhibitor | 10 µM | inhibition | 3% |
| FC(F)(F)Oc1cccc(-c2cnc3ccc(-c4ccncc4)nn23)c1 | enzyme activity, inhibitor, radiometric | 5 µM | activity vs control | 106% |
| Cc1cc(NC(=O)c2cccc3cc(-c4cccc5[nH]nc(N)c45)ccc23)ccc1F | enzyme activity, inhibitor | 0.1 µM | activity vs control | 97% |
| O=C1Nc2ccc(Cl)cc2C1=Cc1cc(Cl)c(O)c(Cl)c1 | cell-free assay | 0.5 µM | remaining signal | 93.1% |
| CS(=O)(=O)c1cc(C2(NC(=O)c3cncc4c3cnn4-c3ccc(F)cc3)CC2)ccn1 | cell-free assay, competition with immobilised ligand | 1 µM | remaining binding | 100% |
| Cc1sc(C(=O)NC2COC2)cc1-n1cc(NC(=O)Nc2c(F)cccc2Cl)cn1 | enzyme activity, inhibitor | 10 µM | remaining activity | 97.6% |
| O=c1nc(-c2ccccn2)sc2ccccc12 | binding, competition with immobilised ligand | 1 µM | remaining binding | 79% |
| CC(C)(O)[C@H]1CC[C@H](Nc2ccc3ncc(-c4cccc(C(F)(F)F)c4)n3n2)CC1 | enzyme activity, inhibitor | 1 µM | remaining activity | 90.5% |
| CCCOc1ccc(OC)c(F)c1C(=O)c1ccc(C(=O)N[C@@H]2CNC[C@H]2NC(=O)c2ccc3[nH]ncc3c2)cc1 | enzyme activity, inhibitor | 10 µM | remaining activity | 92% |
| Oc1cccc(-c2nc(N3CCOCC3)c3oc4ncccc4c3n2)c1 | enzyme activity, inhibitor | 10 µM | remaining activity | 62% |
| C[C@@H]1CN(c2cc(-c3nn(C)c4ccc(OC5(C)CC5)cc34)ncn2)C[C@H](C)O1 | cell-free assay, competition with immobilised ligand | 1 µM | remaining binding | 94% |
| CN1CC(Oc2cnc(C#N)cc2-c2ccn3nc(NC(=O)C4CC4)cc3c2)C1 | enzyme activity, inhibitor | 1 µM | inhibition | -2% |
| CNC(=O)c1cc(Oc2ccc(NC(=O)Nc3ccc(Cl)c(C(F)(F)F)c3)cc2)ccn1 | cell-free assay | 0.5 µM | remaining signal | 104% |
| Nc1ncnc2occ(-c3ccc(NC(=O)Nc4cc(C(F)(F)F)ccc4F)cc3)c12 | cell-free assay, inhibitor | 20 µM | remaining signal | 99% |
| CN(c1ccnc(CNc2nc(Nc3ccc4c(c3)CC(=O)N4)ncc2C(F)(F)F)n1)S(C)(=O)=O | cell-free assay, competition with immobilised ligand | 1 µM | remaining binding | 72% |
| Cc1cnc(NC2CCOCC2)nc1-n1cnc(C(=O)NC(CN)c2cc(F)cc(Cl)c2)c1 (stereo not shown) | enzyme activity, inhibitor, radiometric | 1 µM | remaining activity | 104% |
| COc1cc(Nc2cnc(C#N)c(O[C@H](C)CN(C)C)n2)ncc1-c1cnn(C)c1 | enzyme activity, inhibitor, radiometric | 10 µM | remaining activity | 64% |
| COc1cc2ncnc(Nc3ccc(F)c(Cl)c3)c2cc1OCCCN1CCOCC1 | cell-free assay | 0.5 µM | remaining signal | 106% |
| CNC(=O)c1ccc(Nc2ncc(C(F)(F)F)c(NCc3nccnc3N(C)S(C)(=O)=O)n2)cc1 | cell-free assay, competition with immobilised ligand | 0.1 µM | remaining binding | 100% |
| O=C(Nc1cnn(-c2csc(C(=O)NC3COC3)c2)c1)Nc1c(F)cccc1Cl | enzyme activity, inhibitor | 5 µM | remaining activity | 94.7% |
| Cn1c(=O)n(-c2ccc(C(C)(C)C#N)cc2)c2c3cc(-c4cnc5ccccc5c4)ccc3ncc21 | enzyme activity, inhibitor | 10 µM | remaining activity | 105% |
| Cc1cc(-n2nc(Cc3cc(F)cc(C(F)(F)F)c3)nc2C)ccc1C(N)=O | cell-free assay, competition with immobilised ligand | 1 µM | remaining binding | 100% |
| Cc1ccc(Nc2nccc(N(C)c3ccc4c(C)n(C)nc4c3)n2)cc1S(N)(=O)=O | enzyme activity, inhibitor | 10 µM | inhibition | -2% |
